What was measured:
Assay type in all cases: functional
[1] = system: MDA-MB-231; assay: Growth inhibition of human MDA-MB-231 cells after 48 hrs; settings: MDA-MB-231, 48 h; for TGI: read-out: pTGI (converted)
Procedure, shortened: (§1)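 NCI ~60-line screen. Cells were grown in RPMI 1640 with 5% FBS and 2 mM L-glutamine and plated at 5000–40000 cells/well. After a 24 h preincubation, five drug concentrations from DMSO stocks were added for 48 h at 37 °C. Cells were TCA-fixed, stained with SRB and read at 515 nm. GI50 was taken from time-zero and control absorbances and reported as pGI50.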

[2] = system: SN12C; assay: Growth inhibition of human SN12C cells after 48 hrs; settings: for TGI: read-out: pTGI (converted)
Procedure, shortened: (§2)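 NCI 60-line screen: cells in RPMI 1640 with 5% FBS and 2 mM L-glutamine, plated at 5000–40000 cells/well, grown 24 h (37 °C, 5% CO₂), then exposed to five 10-fold or ½-log dilutions (DMSO stock) for 48 h. Fixed with TCA (final 10% for adherent cells, 16% for suspension cells), then SRB stained with absorbance at 515 nm. GI50 from percentage growth relative to time-zero and control wells.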

[3] = system: DU-145; assay: Growth inhibition of human DU145 cells after 48 hrs; settings: DU-145, 48 h; for TGI: read-out: pTGI (converted); procedure, shortened: as §1
[4] = system: HCC 2998; assay: Growth inhibition of human HCC2998 cells after 48 hrs; settings: HCC 2998, 48 h; for TGI: read-out: pTGI (converted); procedure, shortened: as §1
[5] = system: RXF 393; assay: Growth inhibition of human RXF393 cells after 48 hrs; settings: RXF 393, 48 h; for TGI: read-out: pTGI (converted); procedure, shortened: as §1
[6] = system: SK-MEL-5; assay: Growth inhibition of human SK-MEL5 cells after 48 hrs; settings: SK-MEL-5, 48 h; for TGI: read-out: pTGI (converted); procedure, shortened: as §1
[7] = system: SK-MEL-2; assay: Growth inhibition of human SK-MEL2 cells after 48 hrs; settings: SK-MEL-2, 48 h; for TGI: read-out: pTGI (converted); procedure, shortened: as §1
[8] = system: COLO 205; assay: Growth inhibition of human COLO205 cells after 48 hrs; settings: COLO 205, 48 h; for TGI: read-out: pTGI (converted); procedure, shortened: as §1
[9] = system: SK-OV-3; assay: Growth inhibition of human SKOV3 cells after 48 hrs; settings: SK-OV-3, 48 h; for TGI: read-out: pTGI (converted); procedure, shortened: as §2
[10] = system: HOP-92; assay: Growth inhibition of human HOP92 cells after 48 hrs; settings: HOP-92, 48 h; for TGI: read-out: pTGI (converted); procedure, shortened: as §1
[11] = system: HOP-62; assay: Growth inhibition of human HOP62 cells after 48 hrs; settings: HOP-62, 48 h; for TGI: read-out: pTGI (converted); procedure, shortened: as §1
[12] = system: Malme-3M; assay: Growth inhibition of human MALME3M cells after 48 hrs; settings: for TGI: read-out: pTGI (converted); procedure, shortened: as §1
[13] = system: OVCAR-8; assay: Growth inhibition of human OVCAR8 cells after 48 hrs; settings: OVCAR-8, 48 h; for TGI: read-out: pTGI (converted); procedure, shortened: as §1
[14] = system: SNB-75; assay: Growth inhibition of human SNB75 cells after 48 hrs; settings: SNB-75, 48 h; for TGI: read-out: pTGI (converted); procedure, shortened: as §2
[15] = system: HCT-15; assay: Growth inhibition of human HCT15 cells after 48 hrs; settings: HCT-15, 48 h; for TGI: read-out: pTGI; procedure, shortened: as §1
[16] = system: HT-29; assay: Growth inhibition of human HT29 cells after 48 hrs; settings: HT-29, 48 h; for TGI: read-out: pTGI (converted); procedure, shortened: as §1
[17] = system: SW-620; assay: Growth inhibition of human SW620 cells after 48 hrs; settings: SW-620, 48 h; for TGI: read-out: pTGI (converted); procedure, shortened: as §2
[18] = system: SF-539; assay: Growth inhibition of human SF539 cells after 48 hrs; settings: SF-539, 48 h; for TGI: read-out: pTGI (converted); procedure, shortened: as §1
[19] = system: SF-268; assay: Growth inhibition of human SF268 cells after 48 hrs; settings: SF-268, 48 h; for TGI: read-out: pTGI (converted); procedure, shortened: as §1
[20] = system: PC-3; assay: Growth inhibition of human PC3 cells after 48 hrs; settings: PC-3, 48 h; for TGI: read-out: pTGI (converted); procedure, shortened: as §1
[21] = system: UACC-62; assay: Growth inhibition of human UACC62 cells after 48 hrs; settings: UACC-62, 48 h; for TGI: read-out: pTGI (converted); procedure, shortened: as §2
[22] = system: RPMI-8226; assay: Growth inhibition of human RPMI8226 cells after 48 hrs; settings: RPMI-8226, 48 h; for TGI: read-out: pTGI (converted); procedure, shortened: as §1
[23] = system: NCI/ADR-RES; assay: Growth inhibition of human NCI/ADR-RES cells after 48 hrs; settings: for TGI: read-out: pTGI (converted); procedure, shortened: as §1
[24] = system: SR; assay: Growth inhibition of human SR cells after 48 hrs; procedure, shortened: as §2

Structure (SMILES): CCCCN(CCCC)CCCn1c(=O)c2c3ccccc3n(C)c2n2nnc(-c3ccccc3)c12
- GI50 [1]: 36.3 µM
- TGI [1]: > 100 µM
- GI50 [2]: 19.5 µM
- TGI [2]: 95.5 µM
- GI50 [3]: 47.9 µM
- TGI [3]: > 100 µM
- GI50 [4]: 20.4 µM
- TGI [4]: > 100 µM
- GI50 [5]: 14.1 µM
- TGI [5]: 42.7 µM
- GI50 [6]: 31.6 µM
- TGI [6]: > 100 µM
- GI50 [7]: > 100 µM
- TGI [7]: > 100 µM
- GI50 [8]: 5.01 µM
- TGI [8]: 63.1 µM
- GI50 [9]: 30.2 µM
- TGI [9]: 30.2 µM
- GI50 [10]: 18.6 µM
- TGI [10]: 44.7 µM
- GI50 [11]: 30.9 µM
- TGI [11]: > 100 µM
- GI50 [12]: 28.2 µM
- TGI [12]: 89.1 µM
- GI50 [13]: 39.8 µM
- TGI [13]: > 100 µM
- GI50 [14]: 15.1 µM
- TGI [14]: 56.2 µM
- GI50 [15]: 20.9 µM
- TGI [15]: > 100 µM
- GI50 [16]: 7.76 µM
- TGI [16]: 36.3 µM
- GI50 [17]: 26.3 µM
- TGI [17]: > 100 µM
- GI50 [18]: 66.1 µM
- TGI [18]: > 100 µM
- GI50 [19]: > 100 µM
- TGI [19]: > 100 µM
- GI50 [20]: 18.2 µM
- TGI [20]: 47.9 µM
- GI50 [21]: 22.4 µM
- TGI [21]: 85.1 µM
- GI50 [22]: 6.03 µM
- TGI [22]: 49 µM
- GI50 [23]: 14.1 µM
- TGI [23]: 67.6 µM

Structure (SMILES): Cn1c2ccccc2c2c(=O)n(CCCC(=O)NCCc3c[nH]cn3)c3c(-c4ccccc4)nnn3c21
- GI50 [1]: 9.33 µM
- LC50 (concentration killing 50% of cells) [1]: 37.2 µM
- TGI [1]: 18.6 µM
- GI50 [2]: 8.71 µM
- LC50 [2]: 39.8 µM
- TGI [2]: 18.6 µM
- GI50 [3]: 6.92 µM
- LC50 [3]: 27.5 µM
- TGI [3]: 13.8 µM
- GI50 [4]: 9.55 µM
- LC50 [4]: 40.7 µM
- TGI [4]: 20 µM
- GI50 [5]: 7.41 µM
- LC50 [5]: 44.7 µM
- TGI [5]: 18.2 µM
- GI50 [6]: 9.12 µM
- LC50 [6]: 32.4 µM
- TGI [6]: 17 µM
- GI50 [7]: 10.2 µM
- LC50 [7]: 42.7 µM
- TGI [7]: 20.9 µM
- GI50 [8]: 8.51 µM
- LC50 [8]: 44.7 µM
- TGI [8]: 19.5 µM
- GI50 [9]: 10.2 µM
- LC50 [9]: 33.9 µM
- TGI [9]: 18.6 µM
- GI50 [10]: 1.35 µM
- LC50 [10]: 44.7 µM
- TGI [10]: 5.5 µM
- GI50 [11]: 7.59 µM
- LC50 [11]: 37.2 µM
- TGI [11]: 17 µM
- GI50 [12]: 7.59 µM
- LC50 [12]: 37.2 µM
- TGI [12]: 16.6 µM
- GI50 [13]: 10 µM
- LC50 [13]: 42.7 µM
- TGI [13]: 20.9 µM
- GI50 [14]: 10.5 µM
- LC50 [14]: 33.1 µM
- TGI [14]: 18.6 µM
- GI50 [15]: 14.5 µM
- LC50 [15]: > 50.1 µM
- TGI [15]: 43.7 µM
- GI50 [16]: 8.51 µM
- LC50 (concentration killing 50% of cells) [16]: 37.2 µM
- TGI [16]: 17.8 µM
- GI50 [17]: 12.9 µM
- LC50 (lethal concentration, 50% cell kill) [17]: > 50.1 µM
- TGI [17]: 30.2 µM
- GI50 [24]: 4.07 µM
- LC50 [24]: > 50.1 µM
- TGI ([24]; read-out: pTGI (converted)): > 50.1 µM
- GI50 [18]: 9.33 µM
- LC50 (concentration killing 50% of cells) [18]: 31.6 µM
- TGI [18]: 17.4 µM
- GI50 [19]: 11.7 µM
- CC50 ([19]; read-out: Log LC50 (the source's name) (converted)): > 50.1 µM
- TGI [19]: 31.6 µM
- GI50 [20]: 8.91 µM
- LC50 [20]: 44.7 µM
- TGI [20]: 20 µM
- GI50 [21]: 9.77 µM
- LC50 [21]: 31.6 µM
- TGI [21]: 17.8 µM
- GI50 [22]: 10.5 µM
- LC50 [22]: > 50.1 µM
- TGI [22]: 28.8 µM
- GI50 [23]: > 50.1 µM
- LC50 (concentration killing 50% of cells) [23]: > 50.1 µM
- TGI [23]: > 50.1 µM

— ChEMBL document CHEMBL1142436, “Design and synthesis of 4-substituted indolo[3,2-e][1,2,3]triazolo[1,5-a]pyrimidine derivatives with antitumor activity” (2008)
